Assay results pooled from the literature.
Each line is one published result; the experiments were not run side by side.
Effect on: cell growth or viability

COc1cc(N(C)CCN(C)C)c(NC(=O)C=C(C)C)cc1Nc1nc(N2CCc3sccc3C2)c2sccc2n1 — IC50 (NCI-H1975; MTT): 9.93 µM
c1ccc(-c2ccc(CNCC3(N4CCCC4)COC3)o2)cc1 — viability (GBM6; 30 µM, 48 h): 80.5%
COc1ccc(-c2ccc(-c3ccc(C(=N)N)nc3)s2)cc1Cl — GI50 (SK-MEL-28; SRB): 1.73 µM
CCOC(=O)c1cn(CC)c2cc(OCc3ccccc3)ccc2c1=O — IC50 (HEK293): > 10 µM
COc1c(OCCCN2CCOCC2)ccc2c1N=C(NC(=O)c1cnc(N)nc1C)N1CCN=C21 — EC50 (KPL4): 0.0023 µM
C=CC(=O)N1CCC[C@@H](n2nc(-c3ccc(Oc4ccccc4)cc3)c3c(N)ncnc32)C1 — GI50 (KARPAS-422; ATP luminescence; 72 h): 21.6 µM
Fc1ccc2c(CNCC3(N4CCC(F)C4)COC3)c[nH]c2c1 (stereo not drawn) — viability (T98G; 30 µM, 48 h): 96.4%
CCCc1n(Cc2ccc3ccccc3n2)cc[n+]1Cc1ccc2ccccc2c1 — TGI (NCI-H322M; SRB): 15 µM
c1cc2cc(CNCC3(N4CCCC4)COC3)ccc2[nH]1 — viability (T98G; 30 µM, 48 h): 98.2%
Cc1cc(C)c(CNC(=O)c2cc(Cl)c3c(c2C)O[C@@](C)([C@H]2CC[C@H](N(C)C)CC2)O3)c(=O)[nH]1 — GI50 (KARPAS-422; 8 days): 0.013 µM
Fc1ccc2[nH]cc(CNCC3(N4CCC(F)C4)COC3)c2c1 (stereo not drawn) — viability (T98G; 30 µM, 48 h): 75.2%
c1ccc(-c2n(Cc3ccc4ccccc4c3)cc[n+]2Cc2ccc3ccccc3c2)cc1 — TGI (NCI-H322M; SRB): 2.82 µM
Cc1[nH]c(C)c(-c2ccc(OCc3ccccc3C(F)(F)F)nc2)c(=O)c1Br — IC50 (HEK293): > 10 µM
C=CC(=O)Nc1cc(Nc2nc(N3CCc4sccc4C3)c3sccc3n2)c(OC)cc1N1CCN(C)CC1 — IC50 (NCI-H1975; MTT): 6.65 µM
COc1ccc(-c2ccc(-c3ccc(C(=N)N)nc3)s2)cc1 — GI50 (SF-539; SRB): 1.73 µM
FC1CCN(C2(CNCc3ccc(-c4ccccc4)o3)COC2)C1 (stereo not drawn) — viability (T98G; 30 µM, 48 h): 96.4%
CCC(=O)Nc1cc(Nc2nc(N3CCc4sccc4C3)c3cccnc3n2)c(OC)cc1N1CCOCC1 — IC50 (NCI-H1975; MTT): 1.9 µM
c1ccc(-c2ccc(CNCC3(N4CCCC4)COC3)s2)cc1 — viability (T98G; 30 µM, 48 h): 69%
Cc1n(Cc2ccc3ccccc3n2)cc[n+]1Cc1ccc2ccccc2c1 — TGI (NCI-H322M; SRB): 14.7 µM
COc1cccc(Oc2ccccc2NC(=O)CNC(=O)c2cccc3ccccc23)c1 — GI50 (SK-MEL-28; SRB; 48 h): 4.37 µM
COc1cc(-c2ccc(-c3ccc(C(=N)N)nc3)s2)cc(OC)c1OC — GI50 (SK-MEL-28; SRB): 1.62 µM
Clc1ccccc1-c1ccc(CNCC2(N3CCCC3)COC2)o1 — viability (T98G; 30 µM, 48 h): 94.9%
COc1cc(N(C)CCN(C)C)c(NC(=O)C=C(C)C)cc1Nc1nc(Nc2cnn(C)c2)c2sccc2n1 — IC50 (NCI-H1975; MTT): 0.418 µM
Cn1cc(-c2cc(N3CCCCS3(=O)=O)ccc2Oc2ccc(F)cc2F)c2c(F)c[nH]c2c1=O — GI50 (TMD8; CCK-8; 72 h): 0.0093 µM
Cc1cc2nc(-c3ccc(C(=O)NC4CCN(Cc5ccccc5)CC4)s3)[nH]c2cc1C — IC50 (HEK293): > 10 µM
CC(=O)c1c(C)c2cnc(Nc3ccc(N4CCNCC4)cn3)nc2n(C2CCCC2)c1=O — GI50 (HCC1428; resazurin): 0.6 µM
Clc1ccc2c(NN=Cc3cccs3)ccnc2c1 — IC50 (HEK293): > 10 µM
C=CC(=O)N1CCC[C@@H](n2nc(-c3ccc(Oc4ccccc4)cc3)c3c(N)ncnc32)C1 — GI50 (Rec1; ATP luminescence; 72 h): 3.3 µM
COc1ccc(CCc2ccc(-c3c(C)[nH]c(C)c(Cl)c3=O)cc2)cc1 — IC50 (HEK293): > 10 µM
COc1cc(N(C)CCN(C)C)c(NC(=O)/C=C/C(C)C)cc1Nc1nc(N2CCc3sccc3C2)c2sccc2n1 — IC50 (NCI-H1975; MTT): 15.6 µM
O=C(c1cc(-c2ccco2)[nH]n1)N1CCN(S(=O)(=O)c2ccc(Br)cc2)CC1 — IC50 (HEK293): > 10 µM
C=CC(=O)Nc1cc(Nc2nc(Nc3cnn(C)c3)c3sccc3n2)c(OC)cc1N(C)CCN(C)C — IC50 (NCI-H1975; MTT): 4.54 µM
O=C(c1cc(-c2ccccc2O)on1)N1CCN(C(c2ccccc2)c2ccccc2)CC1 — IC50 (HEK293): > 10 µM
c1cc2c(cc1CNCC1(N3CCCC3)COC1)OCCO2 — viability (T98G; 30 µM, 48 h): 97.2%
C=CC(=O)Nc1cc(Nc2nc(N3CCc4sccc4C3)c3cccnc3n2)c(OC)cc1N(C)CCN(C)C — IC50 (NCI-H1975; MTT): 0.596 µM
Cc1cc(=O)c(-c2ccc(Oc3ccc(Cl)cc3Cl)cc2)c(C)[nH]1 — IC50 (HEK293): > 10 µM
